{
  "source": "ChEMBL document CHEMBL2016531",
  "about": "“Identification of NAE Inhibitors Exhibiting Potent Activity in Leukemia Cells: Exploring the Structural Determinants of NAE Specificity” (ACS Med Chem Lett, 2011)",
  "key": {"[1]": {"target": "High affinity nerve growth factor receptor (Homo sapiens) (UniProt P04629)", "sequence (P04629 33-796 limits assumed)": "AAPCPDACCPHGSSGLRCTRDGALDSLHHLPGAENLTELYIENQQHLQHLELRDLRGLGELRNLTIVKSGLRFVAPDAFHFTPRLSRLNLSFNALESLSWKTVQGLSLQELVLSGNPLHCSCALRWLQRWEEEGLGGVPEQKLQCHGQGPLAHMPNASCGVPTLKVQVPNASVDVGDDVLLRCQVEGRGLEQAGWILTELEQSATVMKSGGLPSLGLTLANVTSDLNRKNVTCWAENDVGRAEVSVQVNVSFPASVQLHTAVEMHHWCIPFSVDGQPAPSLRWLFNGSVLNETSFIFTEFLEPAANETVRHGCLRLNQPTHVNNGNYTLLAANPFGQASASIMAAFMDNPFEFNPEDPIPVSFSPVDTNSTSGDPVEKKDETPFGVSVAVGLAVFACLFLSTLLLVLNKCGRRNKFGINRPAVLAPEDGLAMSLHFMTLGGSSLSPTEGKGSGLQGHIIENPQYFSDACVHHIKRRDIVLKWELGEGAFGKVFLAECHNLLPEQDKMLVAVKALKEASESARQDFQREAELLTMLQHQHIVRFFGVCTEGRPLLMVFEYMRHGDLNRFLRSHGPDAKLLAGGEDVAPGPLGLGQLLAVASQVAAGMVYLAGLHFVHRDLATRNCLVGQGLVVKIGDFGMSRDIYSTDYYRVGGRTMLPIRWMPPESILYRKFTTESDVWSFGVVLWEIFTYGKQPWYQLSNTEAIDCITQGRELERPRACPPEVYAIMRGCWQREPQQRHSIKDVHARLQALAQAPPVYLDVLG", "test": "Inhibition of TRKA assessed as remaining activity at 0.1 uM by radiolabeled kinase assay relative to control"}, "[2]": {"target": "T1, NEDD8-activating enzyme E1 regulatory subunit (Homo sapiens) (UniProt Q13564)", "T1 sequence (whole entry)": "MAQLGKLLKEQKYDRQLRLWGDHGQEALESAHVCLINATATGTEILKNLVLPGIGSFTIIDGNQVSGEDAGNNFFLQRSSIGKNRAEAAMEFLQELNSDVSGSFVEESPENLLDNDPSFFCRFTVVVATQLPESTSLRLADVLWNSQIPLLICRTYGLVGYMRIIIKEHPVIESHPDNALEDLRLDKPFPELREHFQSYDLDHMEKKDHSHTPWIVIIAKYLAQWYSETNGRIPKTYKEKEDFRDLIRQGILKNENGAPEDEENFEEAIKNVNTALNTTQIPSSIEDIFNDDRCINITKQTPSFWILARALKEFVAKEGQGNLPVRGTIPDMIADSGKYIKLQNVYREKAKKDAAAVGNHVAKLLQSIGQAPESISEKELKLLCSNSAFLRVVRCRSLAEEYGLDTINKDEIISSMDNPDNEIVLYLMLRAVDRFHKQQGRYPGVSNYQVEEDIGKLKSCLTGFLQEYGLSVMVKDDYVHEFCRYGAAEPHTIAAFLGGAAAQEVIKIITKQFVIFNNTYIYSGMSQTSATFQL", "test": "Inhibition of APPBP1-mediated NEDD8 activation at […] after 1.5 hrs by Western blot analysis"}, "Homo sapiens [3]": {"species": "Homo sapiens", "test": "Inhibition of human recombinant NAE assessed as inhibition of NEDD8-UbcH12 complex formation at 1 nM after 1.5 hrs by Western blot analysis", "in_short": "(§1)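 Cell-free gel assay. Purified human recombinant E1 incubated with its matching Ub/Ubl and E2 in 50 mM HEPES pH 7.4, 5 mM MgCl2, 1–20 μM ATP. Inhibitor at 0, 0.001, 0.01, 0.1, 1 or 10 μM, 1.5 h at room temperature. Products resolved by SDS-PAGE, immunoblotted and detected by ECL; densitometry used for semiquantitation.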"}, "[4]": {"target": "Cyclin-dependent kinase 1/cyclin B1 (Homo sapiens) (UniProt P06493+P14635)", "sequence (P06493 whole entry, looked up)": "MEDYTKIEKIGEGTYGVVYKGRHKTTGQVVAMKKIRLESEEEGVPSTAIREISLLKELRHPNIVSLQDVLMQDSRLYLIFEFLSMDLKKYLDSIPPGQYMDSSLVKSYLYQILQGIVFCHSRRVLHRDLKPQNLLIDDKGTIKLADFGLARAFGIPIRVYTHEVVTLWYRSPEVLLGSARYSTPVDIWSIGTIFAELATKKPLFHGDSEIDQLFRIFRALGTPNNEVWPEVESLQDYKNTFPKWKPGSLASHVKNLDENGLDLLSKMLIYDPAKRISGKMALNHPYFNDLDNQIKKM", "sequence (P14635 whole entry, looked up)": "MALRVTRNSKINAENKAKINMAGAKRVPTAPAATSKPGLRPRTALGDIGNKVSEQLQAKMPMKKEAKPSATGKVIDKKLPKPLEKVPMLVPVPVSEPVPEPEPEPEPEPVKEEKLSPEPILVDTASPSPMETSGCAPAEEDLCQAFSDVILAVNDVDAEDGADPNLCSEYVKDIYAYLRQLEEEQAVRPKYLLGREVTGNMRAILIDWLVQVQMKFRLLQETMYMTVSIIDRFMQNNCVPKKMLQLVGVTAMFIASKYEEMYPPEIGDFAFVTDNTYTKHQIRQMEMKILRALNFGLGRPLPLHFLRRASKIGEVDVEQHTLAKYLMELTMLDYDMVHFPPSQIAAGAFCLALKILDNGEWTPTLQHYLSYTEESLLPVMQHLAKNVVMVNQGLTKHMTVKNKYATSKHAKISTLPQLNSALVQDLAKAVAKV", "test": "Inhibition of CDK1/cyclin B assessed as remaining activity at 0.1 uM by radiolabeled kinase assay relative to control", "type": "protein-complex assay"}, "[5]": {"target": "T2, Tyrosine-protein kinase JAK3 (Homo sapiens) (UniProt P52333)", "T2 sequence (whole entry)": "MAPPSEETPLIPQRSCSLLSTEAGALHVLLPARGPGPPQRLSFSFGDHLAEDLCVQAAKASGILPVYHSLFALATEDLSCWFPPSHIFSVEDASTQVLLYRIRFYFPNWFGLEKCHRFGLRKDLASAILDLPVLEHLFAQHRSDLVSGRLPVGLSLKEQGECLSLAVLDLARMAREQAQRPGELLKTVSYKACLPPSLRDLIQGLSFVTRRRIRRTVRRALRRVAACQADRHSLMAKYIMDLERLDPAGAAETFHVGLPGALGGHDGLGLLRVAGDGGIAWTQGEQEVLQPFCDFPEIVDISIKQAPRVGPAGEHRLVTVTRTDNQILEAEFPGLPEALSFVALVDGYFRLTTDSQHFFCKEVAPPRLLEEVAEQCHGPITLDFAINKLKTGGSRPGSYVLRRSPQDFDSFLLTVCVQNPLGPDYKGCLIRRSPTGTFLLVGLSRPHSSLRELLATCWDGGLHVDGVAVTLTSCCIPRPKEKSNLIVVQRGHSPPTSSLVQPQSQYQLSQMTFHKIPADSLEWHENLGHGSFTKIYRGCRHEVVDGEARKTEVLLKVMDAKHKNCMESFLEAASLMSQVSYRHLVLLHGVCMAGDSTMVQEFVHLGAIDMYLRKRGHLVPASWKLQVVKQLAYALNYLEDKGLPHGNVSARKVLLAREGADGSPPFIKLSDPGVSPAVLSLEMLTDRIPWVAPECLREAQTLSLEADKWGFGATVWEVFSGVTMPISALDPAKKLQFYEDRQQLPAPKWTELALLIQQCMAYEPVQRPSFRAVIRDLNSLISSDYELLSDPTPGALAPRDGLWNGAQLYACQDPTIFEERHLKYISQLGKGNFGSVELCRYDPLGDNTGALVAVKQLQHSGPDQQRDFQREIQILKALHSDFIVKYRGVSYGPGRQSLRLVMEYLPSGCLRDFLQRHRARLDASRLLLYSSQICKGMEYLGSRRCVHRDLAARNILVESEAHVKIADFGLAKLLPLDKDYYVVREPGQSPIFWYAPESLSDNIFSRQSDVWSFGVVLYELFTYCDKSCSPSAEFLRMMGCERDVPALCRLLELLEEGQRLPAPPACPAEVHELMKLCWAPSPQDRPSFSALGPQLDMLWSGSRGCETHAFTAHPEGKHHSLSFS", "test": "Inhibition of JAK3 assessed as remaining activity at 0.1 uM by radiolabeled kinase assay relative to control"}, "[6]": {"target": "Dual specificity mitogen-activated protein kinase kinase 1 (Homo sapiens) (UniProt Q02750)", "sequence (Q02750 whole entry)": "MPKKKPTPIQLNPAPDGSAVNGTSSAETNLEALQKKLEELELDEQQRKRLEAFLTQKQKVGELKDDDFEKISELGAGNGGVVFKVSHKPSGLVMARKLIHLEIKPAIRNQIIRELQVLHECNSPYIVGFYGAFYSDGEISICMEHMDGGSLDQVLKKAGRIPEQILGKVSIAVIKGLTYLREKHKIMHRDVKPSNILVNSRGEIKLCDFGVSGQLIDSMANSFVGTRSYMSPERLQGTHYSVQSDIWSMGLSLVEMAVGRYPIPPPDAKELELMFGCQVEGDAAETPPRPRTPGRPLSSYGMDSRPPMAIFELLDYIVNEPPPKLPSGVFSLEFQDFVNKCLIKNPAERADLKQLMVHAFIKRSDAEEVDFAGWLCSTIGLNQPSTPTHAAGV", "test": "Inhibition of MEK1 assessed as remaining activity at 0.1 uM by radiolabeled kinase assay relative to control"}, "[7]": {"test": "Inhibition of human recombinant NAE assessed as inhibition of NEDD8-UbcH12 complex formation after 1.5 hrs by Western blot analysis", "in_short": "as §1"}, "K562 [8]": {"test_system": "K562", "test": "Inhibition of NAE in human K562 cells assessed as inhibition of NEDD8-cullin complex formation at 1 to 1000 nM after 24 hrs by immunoblotting", "type": "cell-based", "in_short": "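K562 cells treated with increasing concentrations for 24 h, then harvested. Total cellular protein isolated and NEDD8–cullin conjugates detected by immunoblotting.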"}, "[9]": {"target": "Tyrosine-protein kinase JAK1 (Homo sapiens) (UniProt P23458)", "sequence (P23458 whole entry)": "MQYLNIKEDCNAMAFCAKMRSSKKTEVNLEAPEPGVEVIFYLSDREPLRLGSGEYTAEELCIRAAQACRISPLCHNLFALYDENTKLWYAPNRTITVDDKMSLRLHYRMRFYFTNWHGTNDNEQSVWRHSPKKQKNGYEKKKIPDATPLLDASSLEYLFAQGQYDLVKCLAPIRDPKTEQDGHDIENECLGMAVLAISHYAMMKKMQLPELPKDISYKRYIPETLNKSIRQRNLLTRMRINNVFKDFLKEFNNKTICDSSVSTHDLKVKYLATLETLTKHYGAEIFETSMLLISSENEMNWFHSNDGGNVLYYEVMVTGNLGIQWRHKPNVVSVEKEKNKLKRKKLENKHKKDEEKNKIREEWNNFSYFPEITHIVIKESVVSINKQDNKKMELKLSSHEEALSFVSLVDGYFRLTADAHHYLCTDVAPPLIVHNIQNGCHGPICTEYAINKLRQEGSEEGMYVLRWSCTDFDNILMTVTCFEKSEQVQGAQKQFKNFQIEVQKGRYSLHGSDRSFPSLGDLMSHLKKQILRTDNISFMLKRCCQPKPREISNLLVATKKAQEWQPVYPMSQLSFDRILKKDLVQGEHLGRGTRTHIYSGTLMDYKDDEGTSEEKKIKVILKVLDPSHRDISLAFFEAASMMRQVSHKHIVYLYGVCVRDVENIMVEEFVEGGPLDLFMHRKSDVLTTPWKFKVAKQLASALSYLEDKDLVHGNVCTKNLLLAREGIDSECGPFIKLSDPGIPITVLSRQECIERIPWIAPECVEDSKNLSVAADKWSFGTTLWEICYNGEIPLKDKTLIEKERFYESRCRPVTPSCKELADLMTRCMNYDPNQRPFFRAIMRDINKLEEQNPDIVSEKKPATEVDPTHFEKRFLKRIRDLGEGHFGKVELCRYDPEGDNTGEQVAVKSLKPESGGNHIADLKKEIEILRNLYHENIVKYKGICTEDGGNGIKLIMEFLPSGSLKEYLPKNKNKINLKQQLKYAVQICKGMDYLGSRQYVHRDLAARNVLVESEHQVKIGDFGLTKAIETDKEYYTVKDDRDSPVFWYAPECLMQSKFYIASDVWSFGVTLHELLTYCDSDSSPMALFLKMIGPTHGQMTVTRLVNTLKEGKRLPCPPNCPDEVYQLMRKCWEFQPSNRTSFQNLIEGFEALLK", "test": "Inhibition of JAK1 assessed as remaining activity at 0.1 uM by radiolabeled kinase assay relative to control"}, "[10]": {"target": "Calcium/calmodulin-dependent protein kinase type II subunit beta (Homo sapiens) (UniProt Q13554)", "sequence (Q13554 whole entry)": "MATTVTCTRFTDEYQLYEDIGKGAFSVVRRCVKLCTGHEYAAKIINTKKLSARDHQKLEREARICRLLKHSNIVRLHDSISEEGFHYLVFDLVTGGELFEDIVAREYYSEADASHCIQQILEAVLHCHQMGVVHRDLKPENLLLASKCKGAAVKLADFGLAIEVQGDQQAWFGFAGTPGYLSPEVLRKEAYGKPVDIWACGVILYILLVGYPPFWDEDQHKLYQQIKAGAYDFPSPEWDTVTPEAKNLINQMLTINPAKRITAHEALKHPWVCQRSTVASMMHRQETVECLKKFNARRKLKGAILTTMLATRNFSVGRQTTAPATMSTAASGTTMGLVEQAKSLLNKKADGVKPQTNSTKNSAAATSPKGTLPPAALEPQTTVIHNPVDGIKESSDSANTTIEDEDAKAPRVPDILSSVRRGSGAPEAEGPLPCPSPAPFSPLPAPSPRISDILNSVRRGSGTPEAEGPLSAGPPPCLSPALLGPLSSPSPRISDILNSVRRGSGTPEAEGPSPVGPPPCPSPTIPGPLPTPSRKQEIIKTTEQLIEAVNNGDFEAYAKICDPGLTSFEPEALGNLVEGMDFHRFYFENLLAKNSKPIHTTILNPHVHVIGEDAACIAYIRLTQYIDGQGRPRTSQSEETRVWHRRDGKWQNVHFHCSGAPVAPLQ", "test": "Inhibition of CAMK2b assessed as remaining activity at 0.1 uM by radiolabeled kinase assay relative to control"}, "Homo sapiens [11]": {"species": "Homo sapiens", "test": "Inhibition of human recombinant NAE assessed as inhibition of NEDD8-UbcH12 complex formation at 0.001 to 10 uM after 1.5 hrs by Western blot analysis", "in_short": "as §1"}, "[12]": {"target": "Tyrosine-protein kinase ABL1 (Homo sapiens) (UniProt P00519)", "sequence (P00519 whole entry)": "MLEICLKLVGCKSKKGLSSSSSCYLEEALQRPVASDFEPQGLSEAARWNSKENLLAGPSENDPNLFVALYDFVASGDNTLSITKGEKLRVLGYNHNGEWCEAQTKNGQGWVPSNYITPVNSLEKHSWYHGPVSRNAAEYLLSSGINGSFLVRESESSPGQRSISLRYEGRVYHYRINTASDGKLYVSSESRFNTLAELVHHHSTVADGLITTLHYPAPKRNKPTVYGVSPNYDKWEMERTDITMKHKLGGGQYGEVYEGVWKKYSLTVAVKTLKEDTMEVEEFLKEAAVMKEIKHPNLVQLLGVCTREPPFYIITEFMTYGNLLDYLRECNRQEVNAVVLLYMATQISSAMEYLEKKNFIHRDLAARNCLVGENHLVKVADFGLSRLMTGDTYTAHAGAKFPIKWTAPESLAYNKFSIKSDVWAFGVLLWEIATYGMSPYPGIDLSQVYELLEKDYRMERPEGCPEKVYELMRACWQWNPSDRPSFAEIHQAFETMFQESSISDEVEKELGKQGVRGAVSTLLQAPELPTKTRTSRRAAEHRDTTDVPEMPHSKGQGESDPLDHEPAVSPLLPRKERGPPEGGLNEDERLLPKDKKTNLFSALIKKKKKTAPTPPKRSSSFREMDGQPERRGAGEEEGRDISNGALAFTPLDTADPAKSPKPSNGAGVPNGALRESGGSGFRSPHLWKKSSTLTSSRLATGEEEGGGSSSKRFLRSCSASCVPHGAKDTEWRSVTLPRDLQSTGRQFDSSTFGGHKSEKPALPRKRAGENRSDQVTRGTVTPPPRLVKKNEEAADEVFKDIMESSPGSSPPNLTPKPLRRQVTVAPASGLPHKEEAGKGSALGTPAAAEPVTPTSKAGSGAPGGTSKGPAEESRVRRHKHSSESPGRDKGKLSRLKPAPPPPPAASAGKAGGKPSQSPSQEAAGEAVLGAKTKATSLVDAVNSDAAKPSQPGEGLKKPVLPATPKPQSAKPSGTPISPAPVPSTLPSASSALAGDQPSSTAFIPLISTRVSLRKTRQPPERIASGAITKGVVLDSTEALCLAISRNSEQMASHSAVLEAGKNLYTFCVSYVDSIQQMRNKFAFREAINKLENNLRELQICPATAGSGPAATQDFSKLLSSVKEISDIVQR", "test": "Inhibition of ABL assessed as remaining activity at 0.1 uM by radiolabeled kinase assay relative to control"}, "[13]": {"target": "Epidermal growth factor receptor (Homo sapiens) (UniProt P00533)", "test": "Inhibition of EGFR assessed as remaining activity at 0.1 uM by radiolabeled kinase assay relative to control"}, "K562 [14]": {"test_system": "K562", "test": "Antiproliferative activity against human K562 cells after 72 hrs by CellTiter-Glo assay", "type": "functional, cell-based", "conditions": "K562, 72 h", "in_short": "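K562 leukemia cells exposed to increasing concentrations for 72 h; growth and viability read by CellTiter-Glo luminescence.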"}},
  "note": "pEC50, pIC50: −log10 of the molar value. Calls of active or inactive are those of the source. The calls are words filed in the database; no cut-off is given here.",
  "data": [
    {"smiles": "CCCCCCNc1ncnc2c1ncn2[C@@H]1O[C@H](COS(N)(=O)=O)[C@@H](O)[C@H]1O", "values": [
      {"measurement": "Activity", "setting": "[1]", "result": 109, "unit": "%"},
      {"measurement": "inhibition", "setting": "[2]", "result": "Active"},
      {"measurement": "inhibition", "setting": "Homo sapiens [3]", "result": "> 70", "unit": "%"},
      {"measurement": "Activity", "setting": "[4]", "result": 114, "unit": "%"},
      {"measurement": "Activity", "setting": "[5]", "result": 94, "unit": "%"},
      {"measurement": "Activity", "setting": "[6]", "result": 123, "unit": "%"},
      {"measurement": "pIC50", "setting": "[7]", "result": "> 8.00"},
      {"measurement": "inhibition", "setting": "K562 [8]", "result": "Active"},
      {"measurement": "Activity", "setting": "[9]", "result": 99.3, "unit": "%"},
      {"measurement": "Activity", "setting": "[10]", "result": 101, "unit": "%"},
      {"measurement": "inhibition", "setting": "Homo sapiens [11]", "result": "Active"},
      {"measurement": "Activity", "setting": "[12]", "result": 102, "unit": "%"},
      {"measurement": "Activity", "setting": "[13]", "result": 98.9, "unit": "%"},
      {"measurement": "pEC50", "setting": "K562 [14]", "result": 6.80}
    ]}
  ]
}
